NR2E3 ag-1 – NR2E3 (human) agonism | Q9Y5X4 | GST-NR2E3/biotin-RetCOR TR-FRET, 1536-well | inhibition of corepressor binding, % at 4.78 µM | 320,000 tested, 0.12% active | AID 2300;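 active means percent inhibition above the cutoff of mean plus 3 SD of all tested compounds, set per screening campaign, cut at about 20% in these data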
Target sequence (Q9Y5X4 whole entry, looked up): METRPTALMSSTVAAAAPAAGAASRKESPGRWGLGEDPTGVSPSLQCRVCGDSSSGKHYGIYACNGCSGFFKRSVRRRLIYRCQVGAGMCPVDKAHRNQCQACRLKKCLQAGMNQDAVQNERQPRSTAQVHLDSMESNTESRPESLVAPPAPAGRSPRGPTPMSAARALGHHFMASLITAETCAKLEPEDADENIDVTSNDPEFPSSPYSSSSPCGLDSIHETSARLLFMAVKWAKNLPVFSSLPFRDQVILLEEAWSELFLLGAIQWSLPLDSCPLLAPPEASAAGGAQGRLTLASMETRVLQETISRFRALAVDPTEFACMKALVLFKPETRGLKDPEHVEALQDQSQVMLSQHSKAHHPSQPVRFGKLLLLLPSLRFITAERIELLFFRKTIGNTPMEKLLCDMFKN
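Material – GST-tagged NR2E3 plus biotinylated RetCOR corepressor · Quantity – NR2E3 fusion 1.35 nM · Times – 5 h incubation at 4 °C · Medium – pH 7.5 Tris-based buffer · Technique – TR-FRET, Eu(K)-anti-GST donor, streptavidin-D2 acceptor, ex 340, em 617/671 nm · Benchmarks – high control biotin, low control 0.6% DMSO · Format – 1536-well plates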
NR2E3 ag-2 – activates human NR2E3 receptor; Q9Y5X4; CHO-S Gal4-NCOR/VP16-NR2E3 two-hybrid, luciferase; inhibition of corepressor binding, % at 3.98 µM; 360,000 tested, 0.35% active; AID 602229;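 active means inhibition above the mean of all tested compounds plus 3 SD, cut at about 70% in these data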;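 further: higher means lower luciferase signal from less NR2E3 corepressor binding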
VLA-4 inh – inhibition in a human VLA-4 binding assay; inhibition, % (about 7 µM as worked out from the volumes in the protocol); 330,000 tested, 0.2% active; VLA-4 expressing cells, ligand binding flow cytometry; in the data active means inhibition above about 50%
NR1D1 modulator – Rev-erb alpha (human) modulation; P20393; Rev-erbα–FITC-DNA binding, fluorescence polarization, 90 min; activity, % at 10 µM; 370,000 tested, 0.79% active; AID 1259318;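 active means activity above about 14%, limit read from the data; passing the limit was not always enough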
PG9 binder – small molecules binding HIV-1 gp120 antibody PG9. TR-FRET gp120-PG9 antibody binding. inhibition, % at 6.7 µM. 360,000 tested, 0.43% active. AID 624416; in the data active means inhibition above about 8.5%
NR1D1 mod conf – Rev-erb alpha (human) modulation, hit confirmation. shares compounds with NR1D1 modulator. Rev-erb alpha FITC-DNA binding, fluorescence polarization, 90 min. activation, % at 25 µM. 3,000 tested, 61% active. AID 1259319;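 active means activation at or above a set limit, or at least 3 SD above the negative control mean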
RORg DNA counter – counter-screen for Rev-erb alpha modulators: RORgamma DNA binding. 910 tested, 8% active. IC50, µM. shares compounds with NR1D1 modulator. AID 1259320. purified RORgamma protein-FITC-DNA binding, fluorescence polarization;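 active means Compounds whose fitted half-maximal concentration for disrupting protein-DNA binding is below 10 micromolar; the record names Rev-erb in its text, so the target is in doubt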
Each line names hits and unclear results; the compound was inactive in the other large screens (follow-up assays come after a bar, where shown); ! = not confirmed by another sample. Rows were chosen to be rich in hits. Some 1.6% of all compounds tested hit in one or more screens of this group.

COCCNC(=O)c1cccc(OC2CCN(Cc3ccccc3C)CC2)c1	none
O=C(Nc1ccc2oc(-c3ccc(F)cc3)nc2c1)c1ccccc1F	NR1D1 modulator 41 | NR1D1 mod conf 25
CCN(Cc1nc2cc(Cl)ccc2c(=O)[nH]1)C(=O)c1cc2c(s1)CCCCC2	NR1D1 modulator 54.0 (no result: NR2E3 ag-1, VLA-4 inh) | NR1D1 mod conf 33.9 | RORg DNA counter inactive
CC1(C)S[C@@H]2[C@H](NC(=O)[C@H](NC(=O)N3CCNC3=O)c3ccccc3)C(=O)N2C1C(=O)O (stereo partly drawn)	none (no result: NR2E3 ag-1, NR2E3 ag-2, VLA-4 inh, PG9 binder)
O=C(CCN1C(=O)c2ccccc2S1(=O)=O)NCc1ccccc1	none
CNC(=O)c1ccsc1NC(=O)c1sc2ccccc2c1Cl	NR1D1 modulator 95.7 | NR1D1 mod conf 71.8 | RORg DNA counter inactive
CN(CC(=O)Nc1ccc(Cl)cc1)S(=O)(=O)c1ccc2c(c1)n(C)c(=O)c(=O)n2C	NR1D1 modulator 63 | NR1D1 mod conf 43 | RORg DNA counter inactive
CCC(C)Sc1ccc(-c2nc3cc(C)ccn3c2NC2CCCCC2)cc1 (stereo not drawn)	NR1D1 modulator 20.3! (no result: NR2E3 ag-1) | NR1D1 mod conf 19.1
NCCNC(=O)c1c(O)c2cccc3c2n(c1=O)CCC3	none (no result: NR2E3 ag-1)
O=S(=O)(O)OC[C@H]1O[C@@](COS(=O)(=O)O)(O[C@H]2O[C@H](COS(=O)(=O)O)[C@@H](OS(=O)(=O)O)[C@H](OS(=O)(=O)O)[C@H]2OS(=O)(=O)O)[C@@H](OS(=O)(=O)O)[C@@H]1OS(=O)(=O)O	none (no result: NR2E3 ag-1, NR2E3 ag-2, VLA-4 inh, PG9 binder)
CCNC(=O)NC(=O)C(C)OC(=O)c1oc2ccc(OC)cc2c1C (stereo not drawn)	NR1D1 modulator 23 | NR1D1 mod conf inactive
COc1ccc(-c2oc(=O)c3cc(OC)c(OC)cc3c2C#C[C@]2(O)CC[C@H]3[C@@H]4CCc5cc(OC)ccc5[C@H]4CC[C@@]32C)cc1	NR1D1 modulator 30 (no result: NR2E3 ag-1) | NR1D1 mod conf inactive
Cc1ccc2[nH]cc(/C=C/c3cc[n+](C)cc3)c2c1	NR1D1 modulator 232 (no result: NR2E3 ag-1) | NR1D1 mod conf 142 | RORg DNA counter inactive
O=C(Cn1c(=O)n(CC2CCCO2)c(=O)c2ccccc21)c1ccc(Cl)c(Cl)c1 (stereo not drawn)	NR1D1 modulator 27.4 | NR1D1 mod conf 23.6
c1ccc(Cn2nnc3c(NCCN4CCOCC4)ncnc32)cc1	none
CCCCCOc1ccc(NC(=O)CSc2cccc3cccnc23)cc1	NR1D1 modulator 46 | NR1D1 mod conf 39 | RORg DNA counter 1.4
Cc1ccc2c3c(c(SCC(=O)Nc4nonc4C)nc2c1)CCCC3	NR1D1 modulator 26 | NR1D1 mod conf 39 | RORg DNA counter inactive
O=C(Nc1ccc(F)cc1)C(c1ccncc1)N1CCN(CC(=O)N2CCCC2)CC1 (stereo not drawn)	none (no result: NR2E3 ag-1, NR2E3 ag-2, VLA-4 inh)
CCOC(=O)c1cc2c(nc1NC(=S)Nc1ccccc1)CC(C)(C)OC2	none
O=C(COC(=O)C1CCN(S(=O)(=O)c2ccc3c(c2)OCCO3)CC1)Nc1cccc2ccccc12	none
COc1ccc(Cn2c(-c3ccccc3C)nc3c(c(=O)c4ccccc4n3C)c2=O)cc1	NR1D1 modulator 45 | NR1D1 mod conf inactive
COc1ccc(C(=O)OCc2cc3cccc(C)c3[nH]c2=O)cc1	NR1D1 modulator 59 | NR1D1 mod conf 26
CC(C)(C)NC(=O)C(=O)NNC(=O)c1cccc([N+](=O)[O-])c1	none
CC1(C)Cc2c(c(-c3ccccc3)nc3[nH][nH]c(=O)c23)CO1	none
O=C1CCCC(O)=C1C=Nc1ccc2c(c1)oc1ccccc12	NR1D1 modulator 30 | NR1D1 mod conf 28
c1ccc(CN2CCN(c3ncnc4sccc34)CC2)cc1	none (no result: NR2E3 ag-1, NR2E3 ag-2, VLA-4 inh, PG9 binder)
COc1ccccc1N(C)S(=O)(=O)c1ccc(Cl)c(C(=O)OCc2c(C)noc2C)c1	NR1D1 modulator 18 | NR1D1 mod conf inactive
Cc1ccc(/C=C/c2ccc(N(C)C)cc2)[n+](C)c1	NR1D1 modulator 37 | NR1D1 mod conf 50 | RORg DNA counter inactive
COC1CC(C)C(OC)c2cc(O)cc(c2O)NC(=O)C(C)=CC=CC(C)C(OC(N)=O)C(C)=CC(C)C1OC (stereo not drawn)	none (no result: NR2E3 ag-1, VLA-4 inh)
Cc1cs/c(=N/C(=S)Nc2ccccc2)n1C	none
CCC(C)(C)c1ccc(OCCCC[n+]2cccc(C)c2)c(C(C)(C)CC)c1	NR1D1 modulator 33 (no result: NR2E3 ag-1, VLA-4 inh) | NR1D1 mod conf 44 | RORg DNA counter inactive
CCCCOc1ccc(-c2c(C#N)c(N)nc(SCC(N)=O)c2C#N)cc1	none
COc1ccc2nc(SCC(=O)Nc3ccc4sc(C)nc4c3)c(C#N)cc2c1	NR1D1 modulator 92 | NR1D1 mod conf 123 | RORg DNA counter inactive
Cc1ccc(C(=O)c2c3ccc([N+](=O)[O-])cc3[n+]([O-])n2CCC(N)=O)cc1	none (no result: NR2E3 ag-2)
Cc1ccc2nsnc2c1NC(=O)c1sc2ccccc2c1Cl	NR1D1 modulator 30.5 | NR1D1 mod conf 32.3 | RORg DNA counter inactive
Cc1sc2ncnc(N3CCC(C(=O)Nc4nc(-c5cccs5)cs4)CC3)c2c1C	none
O=C(COc1nc2ccccc2nc1N1CCOCC1)N1CCc2ccccc21	NR1D1 modulator 97 (no result: NR2E3 ag-1, VLA-4 inh) | NR1D1 mod conf 62 | RORg DNA counter 4.3
CCn1nc(C(=O)OCC(=O)c2cc(C)n(Cc3cccs3)c2C)c2ccccc2c1=O	none
CCc1noc(C)c1C(=O)Nc1ccc(F)c(F)c1	none
COC(=O)C[C@H]1CC[C@@H]2[C@@H](COc3ccc(NC(=O)c4ccccc4)cc3C(=O)N2C)O1	none (no result: NR2E3 ag-1, NR2E3 ag-2, VLA-4 inh, PG9 binder)
Cc1ccccc1NC(=O)C(C)OC(=O)c1ccccc1C(=O)N(C)c1ccccc1 (stereo not drawn)	none
COc1ccccc1CNc1nc2cc(-c3sccc3C)sc2c(=O)n1C	NR1D1 modulator 29 (no result: NR2E3 ag-1, VLA-4 inh) | NR1D1 mod conf 20
CCOC(=O)c1c(NC(=O)c2cc3n(n2)C(C(F)(F)F)CC(c2ccccc2)N3)sc(C)c1C (stereo not drawn)	NR1D1 modulator 36.4 | NR1D1 mod conf inactive
Cc1nonc1NC(=O)CSc1nc2cc(Cl)ccc2c2c1CCCC2	NR1D1 modulator 173 (no result: PG9 binder) | NR1D1 mod conf 132
CCc1ccc2[nH]c3nc(N/N=C/c4ccc(O)cc4O)nnc3c2c1	none
Cc1ccc(S(=O)(=O)N2CCCCC2)cc1C(=O)N(CCc1ccccc1)Cc1ccccc1	none
CC(C)n1nnnc1C1(C)CCSCC(=O)N1Cc1cccc(C(F)(F)F)c1 (stereo not drawn)	none (no result: NR2E3 ag-1, NR2E3 ag-2, VLA-4 inh, PG9 binder)
CCCCOC(=O)CSc1nc(N)c(C#N)c(-c2ccc(OC)cc2)c1C#N	NR1D1 modulator 53 | NR1D1 mod conf 28
O=C(Nc1ccccn1)c1c(O)c2cccc3c2n(c1=O)CCC3	NR1D1 modulator 32 | NR1D1 mod conf inactive
CCOC(=O)N1CCC(NC(=O)c2cc3c(-c4ccc(Cl)cc4)nn(C)c3s2)CC1	NR1D1 modulator 20 | NR1D1 mod conf 19
CCCOC(=O)CSc1nc(N)c(C#N)c(-c2ccco2)c1C#N	none
COC(=O)C1=C(C)N(Cc2ccccc2C(F)(F)F)C(=NCc2ccc3c(c2)OCO3)NC1c1ccccc1 (stereo not drawn)	none (no result: NR2E3 ag-1, NR2E3 ag-2, VLA-4 inh)
CCOC(=O)c1sc(=NC(=O)c2ccco2)n(C)c1C	none
Cc1cc2cccc(C)c2nc1SCC(=O)NCC1CCCO1 (stereo not drawn)	none

Screens deposited in PubChem by several laboratories.
